Data from article PMC3131532 (Chemistry & biology, 2011).

How the values were obtained:
PfSENP1 [1] = target: T1, PfSENP1 (Plasmodium falciparum, UniProt Q8I583); assay: SENP fluorogenic substrate; assay type: biochemical; conditions: read-out: IC50 PfSENP1; substrate QTGG-AFC
hSENP1 = target: T2, hSENP1 (Homo sapiens, UniProt Q9P0U3); assay: SENP fluorogenic substrate; assay type: biochemical; conditions: read-out: IC50 hSENP1; substrate QTGG-AFC
T2 sequence (Q9P0U3 419-644 limits assumed): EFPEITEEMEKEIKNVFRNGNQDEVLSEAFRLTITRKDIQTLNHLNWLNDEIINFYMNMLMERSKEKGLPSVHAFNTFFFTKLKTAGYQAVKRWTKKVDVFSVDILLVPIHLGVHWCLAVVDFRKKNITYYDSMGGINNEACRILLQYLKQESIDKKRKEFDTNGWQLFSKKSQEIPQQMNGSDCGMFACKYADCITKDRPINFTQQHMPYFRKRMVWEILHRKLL

hSENP2 = target: T3, hSENP2 (Homo sapiens, UniProt Q9HC62); assay: SENP fluorogenic substrate; assay type: biochemical; conditions: read-out: IC50 hSENP2; substrate QTGG-AFC
T3 sequence (Q9HC62 1-589): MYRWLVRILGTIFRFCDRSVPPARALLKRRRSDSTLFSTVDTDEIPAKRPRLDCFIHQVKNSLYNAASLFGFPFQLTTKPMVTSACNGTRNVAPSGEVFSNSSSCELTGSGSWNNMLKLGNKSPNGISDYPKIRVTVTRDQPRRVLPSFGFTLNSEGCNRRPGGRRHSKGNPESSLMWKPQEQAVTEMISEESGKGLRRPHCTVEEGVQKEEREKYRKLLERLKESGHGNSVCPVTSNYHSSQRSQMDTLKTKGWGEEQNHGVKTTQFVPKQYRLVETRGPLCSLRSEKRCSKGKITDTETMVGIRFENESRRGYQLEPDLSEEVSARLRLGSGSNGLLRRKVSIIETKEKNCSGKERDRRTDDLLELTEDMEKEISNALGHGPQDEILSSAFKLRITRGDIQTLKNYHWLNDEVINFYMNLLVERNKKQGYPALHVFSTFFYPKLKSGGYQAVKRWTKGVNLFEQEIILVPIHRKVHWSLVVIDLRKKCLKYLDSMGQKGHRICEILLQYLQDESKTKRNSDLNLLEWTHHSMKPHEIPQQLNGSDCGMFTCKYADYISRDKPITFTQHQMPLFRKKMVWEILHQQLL

hSENP6 = target: T4, hSENP6 (Homo sapiens, UniProt Q9GZR1); assay: SENP fluorogenic substrate; assay type: biochemical; conditions: read-out: IC50 hSENP6; substrate LRGG-AFC
T4 sequence (Q9GZR1 1-1112): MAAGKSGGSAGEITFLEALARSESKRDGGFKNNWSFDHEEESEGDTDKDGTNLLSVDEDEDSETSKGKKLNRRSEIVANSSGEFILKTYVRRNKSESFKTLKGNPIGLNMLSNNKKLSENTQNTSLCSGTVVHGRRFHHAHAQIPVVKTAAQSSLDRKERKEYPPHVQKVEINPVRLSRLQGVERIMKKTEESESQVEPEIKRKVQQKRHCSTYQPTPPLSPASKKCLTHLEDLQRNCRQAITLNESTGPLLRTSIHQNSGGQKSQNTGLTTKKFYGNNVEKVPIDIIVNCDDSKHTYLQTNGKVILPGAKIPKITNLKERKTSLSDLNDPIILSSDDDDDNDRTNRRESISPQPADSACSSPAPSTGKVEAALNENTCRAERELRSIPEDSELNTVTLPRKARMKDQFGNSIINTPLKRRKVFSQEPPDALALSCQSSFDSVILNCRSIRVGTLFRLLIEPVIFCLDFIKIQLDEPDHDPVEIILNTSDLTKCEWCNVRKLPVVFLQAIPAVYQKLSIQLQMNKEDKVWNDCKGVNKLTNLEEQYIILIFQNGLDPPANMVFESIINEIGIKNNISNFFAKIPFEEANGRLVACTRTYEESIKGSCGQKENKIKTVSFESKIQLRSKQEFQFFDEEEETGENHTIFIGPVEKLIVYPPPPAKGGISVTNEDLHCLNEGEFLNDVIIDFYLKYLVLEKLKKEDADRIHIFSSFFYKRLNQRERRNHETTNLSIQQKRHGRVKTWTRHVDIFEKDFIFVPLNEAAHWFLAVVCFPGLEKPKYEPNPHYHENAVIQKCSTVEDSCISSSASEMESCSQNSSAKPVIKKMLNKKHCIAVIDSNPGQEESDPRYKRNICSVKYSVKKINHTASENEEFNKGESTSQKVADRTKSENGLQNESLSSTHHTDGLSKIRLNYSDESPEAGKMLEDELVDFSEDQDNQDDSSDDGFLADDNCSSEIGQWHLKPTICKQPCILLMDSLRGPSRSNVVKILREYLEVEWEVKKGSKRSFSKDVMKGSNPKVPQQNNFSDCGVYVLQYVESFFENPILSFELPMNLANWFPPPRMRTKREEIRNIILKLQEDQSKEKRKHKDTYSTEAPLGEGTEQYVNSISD

hSENP8 (deNEDDylase) = target: T5, hSENP8 (deNEDDylase) (Homo sapiens, UniProt Q96LD8); assay: fluorogenic substrate; assay type: biochemical; conditions: read-out: IC50 hSENP8 (deNEDDylase); substrate LRGG-AFC
T5 sequence (Q96LD8 1-212): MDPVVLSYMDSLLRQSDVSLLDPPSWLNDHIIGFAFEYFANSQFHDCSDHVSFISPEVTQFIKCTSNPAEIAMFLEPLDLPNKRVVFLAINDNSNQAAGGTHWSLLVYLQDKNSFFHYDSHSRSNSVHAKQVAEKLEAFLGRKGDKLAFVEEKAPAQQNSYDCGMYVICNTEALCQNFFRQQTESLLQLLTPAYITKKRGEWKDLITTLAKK

UCH-L3 = target: T6, UCH-L3 (Homo sapiens, UniProt P15374); assay: DUB fluorogenic substrate; assay type: biochemical; conditions: read-out: IC50 UCH-L3; substrate LRGG-AFC
T6 sequence (P15374 1-230): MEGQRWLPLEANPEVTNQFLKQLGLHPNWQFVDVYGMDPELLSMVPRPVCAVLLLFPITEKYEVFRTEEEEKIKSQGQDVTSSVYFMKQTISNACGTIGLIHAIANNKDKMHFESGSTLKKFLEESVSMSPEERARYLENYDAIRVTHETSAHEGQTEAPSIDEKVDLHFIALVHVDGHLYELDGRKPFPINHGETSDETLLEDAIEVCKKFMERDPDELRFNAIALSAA

PfSENP1 [2] = target: T1, PfSENP1; assay: PfSUMO-pro cleavage assay with recombinant PfSENP1; assay type: biochemical; conditions: gel assay; VEA-260 0–200 µM; JCP analogs 0–300 µM; NEM 10 mM
In short: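 Recombinant PfSENP1, His6-tagged (imidazole-eluted) or untagged (released from CPD fusion with 100 µM InsP6), expressed in E. coli BL21(DE3) for 3 hr at 30°C after 0.1 mM IPTG induction. Enzyme pretreated with test compound or 10 mM N-ethylmaleimide; for the 0–200 µM series, PfSENP1 was 100 nM. PfSUMO-pro then added; reactions run on SDS-PAGE with Coomassie-type staining. No-enzyme substrate lane served as control.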

[3] = tested on: PfSENP activity in parasite lysates; assay: PfSUMO-pro processing assay in parasite lysates; assay type: biochemical, Plasmodium falciparum; conditions: mixed stage lysates; VEA-260 0–200 µM; NEM 10 mM; hSUMO-VS 10 µM
In short: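 Soluble mixed-stage parasite lysate was pretreated with test compound, NEM or hSUMO-VS, then given PfSUMO-pro substrate. For the library screen, 10 µg lysate was preincubated 30 min at room temperature with 100 µM (final) test compound from a DMSO stock. PfSUMO-pro was then added at 10 µM final for 1 h at 37°C. Reactions were quenched with SDS loading dye, resolved by SDS-PAGE and stained with Gelcode Blue. Controls were DMSO-treated lysate and substrate without lysate.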

PfSENP1 [4] = target: T1, PfSENP1; assay: Reversibility of PfSENP1 inhibition; assay type: biochemical; conditions: 200 µM inhibitor, 2 hr 37°C, then dilution and Ni-NTA enrichment
In short: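 PfSENP1 (200 nM) exposed to test compound (200 µM), N-ethylmaleimide (10 mM) or DMSO for 2 hr at 37°C. Input sample taken. Treated enzyme then diluted, recaptured on Ni2+-NTA and eluted with 300 mM imidazole. Input and eluate each added to PfSUMO-pro; cleavage resolved by SDS-PAGE with protein stain.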

falcipains 1/2/3 = assay: Competition for labeling with activity-based probes; assay type: biochemical, Plasmodium falciparum; conditions: mixed-stage lysates; VEA-260 0–250 µM
In short: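 Mixed-stage P. falciparum total lysates were pretreated with test compound (0–250 µM), or with unlabelled DCG-04 (100 µM) as a competition control, then labelled with 125I-DCG-04. Proteins were resolved by SDS-PAGE, and residual probe labelling was read by autoradiography.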

| Compound | IC50 (PfSENP1 [1]) [µM] | IC50 (hSENP1) [µM] | IC50 (hSENP2) [µM] | IC50 (hSENP6) [µM] | IC50 (hSENP8 (deNEDDylase)) [µM] | IC50 (UCH-L3) [µM] | inhibition of PfSUMO-pro cleavage by recombinant PfSENP1 (PfSENP1 [2]) | inhibition of PfSENP activity in parasite lysates [3] | reversibility of PfSENP1 inhibition (PfSENP1 [4]) | inhibition of falcipains (residual probe labeling) (falcipains 1/2/3) |
| --- | --- | --- | --- | --- | --- | --- | --- | --- | --- | --- |
| O=C(O)c1cccc(C(=O)NCc2ccc(C(=O)NNC(=O)[C@H]3O[C@@H]3C(=O)N(Cc3cccc4ccccc34)Cc3cccc4ccccc34)cc2)c1 [VEA-260] | 16.2 | 7.1 | 3.7 | > 100 | 9.1 | ~100 | as potent as the original JCP-666 | as potent as the original JCP-666 | irreversible inhibitor | did not inhibit any of the falcipains |
| CCN1C(=O)C=CC1=O [NEM, N-ethylmaleimide, reference compound] | – | – | – | – | – | – | cleavage was inhibited | processing activity could be blocked | – | – |
